Experimental data: ChEMBL document CHEMBL4689842, “EUbOPEN Chemogenomics Library wave 1” (2021)

Tests used:
Assay type in all cases: toxicity, cell-based
Fibroblast [1] = test: Multiplex assay against human fibroblast
In short: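 Per cents of healthy-nucleus cells form the tubulin, mitochondrial-mass and membrane-permeability phenotype values. Live cells were stained at seeding with Hoechst33342, BioTracker Green Microtubule Cytoskeleton Dye, MitoTracker Red and Annexin V Alexa Fluor 680. After compound addition they were imaged on a CQ1 microscope at 37°C and 5% CO2, and CellPathfinder machine-learning gating split them into Hoechst high-intensity objects or normal cells, normal cells into healthy, pyknosed or fragmented nuclei, and pyknosed cells into mitotic or apoptotic.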

Fibroblast [2] = test: Incucyte cell viability with human fibroblast; settings: 10 µM, compound concentration 10 uM; also: filed as whole numbers so only -1 and 0 and 1 occur
U2OS = test: Incucyte cell viability with U2OS; settings: human, 10 µM, compound concentration 10 uM; also: filed as whole numbers so only -1 and 0 and 1 occur
[3] = 12 h, 1 µM, compound concentration 1 uM, replicate 1
[4] = 12 h, 1 µM, compound concentration 1 uM, replicate 2
[5] = 12 h, 10 µM, compound concentration 10 uM, replicate 1
[6] = 12 h, 10 µM, compound concentration 10 uM, replicate 2
[7] = 24 h, 1 µM, compound concentration 1 uM, replicate 1
[8] = 24 h, 1 µM, compound concentration 1 uM, replicate 2
[9] = 24 h, 10 µM, compound concentration 10 uM, replicate 1
[10] = 24 h, 10 µM, compound concentration 10 uM, replicate 2
[11] = 48 h, 1 µM, compound concentration 1 uM, replicate 1
[12] = 48 h, 1 µM, compound concentration 1 uM, replicate 2
[13] = 48 h, 10 µM, compound concentration 10 uM, replicate 1
[14] = 48 h, 10 µM, compound concentration 10 uM, replicate 2
[15] = 24 h, replicate number 1, timepoint 24 hours

SMILES: CCn1c(-c2nonc2N)nc2cnc(Oc3cccc(NC(=O)c4ccc(OCCN5CCOCC5)cc4)c3)cc21 [GSK-269962A]
- Population Apoptotic (%) (Fibroblast [1]; [3]): 50%
- Population Fragmented Nuclei (%) (Fibroblast [1]; [3]): 29%
- Population Healthy Nuclei (%) (Fibroblast [1]; [3]): 36%
- Population Hoechst High Intensity Objects (%) (Fibroblast [1]; [3]): 12%
- Population Membrane Permeable-Phenotype (%) (Fibroblast [1]; [3]): 22%
- Population Mitochondria Different-Phenotype (%) (Fibroblast [1]; [3]): 2%
- Population Mitotic Cells (%) (Fibroblast [1]; [3]): 50%
- Population Normal (%) (Fibroblast [1]; [3]): 87%
- Population Pyknosed Nuclei (%) (Fibroblast [1]; [3]): 33%
- Population Tubulin-Different-Phenotype (%) (Fibroblast [1]; [3]): 46%
- Total Cell Count (Fibroblast [1]; [3]): 141
- Population Apoptotic (%) (Fibroblast [1]; [4]): 20%
- Population Fragmented Nuclei (%) (Fibroblast [1]; [4]): 20%
- Population Healthy Nuclei (%) (Fibroblast [1]; [4]): 72%
- Population Hoechst High Intensity Objects (%) (Fibroblast [1]; [4]): 2%
- Population Membrane Permeable-Phenotype (%) (Fibroblast [1]; [4]): 14%
- Population Mitochondria Different-Phenotype (%) (Fibroblast [1]; [4]): 16%
- Population Mitotic Cells (%) (Fibroblast [1]; [4]): 80%
- Population Normal (%) (Fibroblast [1]; [4]): 97%
- Population Pyknosed Nuclei (%) (Fibroblast [1]; [4]): 7%
- Population Tubulin-Different-Phenotype (%) (Fibroblast [1]; [4]): 14%
- Total Cell Count (Fibroblast [1]; [4]): 45
- Population Apoptotic (%) (Fibroblast [1]; [5]): 55%
- Population Fragmented Nuclei (%) (Fibroblast [1]; [5]): 40%
- Population Healthy Nuclei (%) (Fibroblast [1]; [5]): 28%
- Population Hoechst High Intensity Objects (%) (Fibroblast [1]; [5]): 12%
- Population Membrane Permeable-Phenotype (%) (Fibroblast [1]; [5]): 21%
- Population Mitochondria Different-Phenotype (%) (Fibroblast [1]; [5]): 47%
- Population Mitotic Cells (%) (Fibroblast [1]; [5]): 44%
- Population Normal (%) (Fibroblast [1]; [5]): 87%
- Population Pyknosed Nuclei (%) (Fibroblast [1]; [5]): 30%
- Population Tubulin-Different-Phenotype (%) (Fibroblast [1]; [5]): 83%
- Total Cell Count (Fibroblast [1]; [5]): 216
- Population Apoptotic (%) (Fibroblast [1]; [6]): 31%
- Population Fragmented Nuclei (%) (Fibroblast [1]; [6]): 20%
- Population Healthy Nuclei (%) (Fibroblast [1]; [6]): 57%
- Population Hoechst High Intensity Objects (%) (Fibroblast [1]; [6]): 7%
- Population Membrane Permeable-Phenotype (%) (Fibroblast [1]; [6]): 45%
- Population Mitochondria Different-Phenotype (%) (Fibroblast [1]; [6]): 97%
- Population Mitotic Cells (%) (Fibroblast [1]; [6]): 68%
- Population Normal (%) (Fibroblast [1]; [6]): 92%
- Population Pyknosed Nuclei (%) (Fibroblast [1]; [6]): 22%
- Population Tubulin-Different-Phenotype (%) (Fibroblast [1]; [6]): 100%
- Total Cell Count (Fibroblast [1]; [6]): 71
- Population Apoptotic (%) (Fibroblast [1]; [7]): 47%
- Population Fragmented Nuclei (%) (Fibroblast [1]; [7]): 21%
- Population Healthy Nuclei (%) (Fibroblast [1]; [7]): 47%
- Population Hoechst High Intensity Objects (%) (Fibroblast [1]; [7]): 14%
- Population Membrane Permeable-Phenotype (%) (Fibroblast [1]; [7]): 19%
- Population Mitochondria Different-Phenotype (%) (Fibroblast [1]; [7]): 9%
- Population Mitotic Cells (%) (Fibroblast [1]; [7]): 52%
- Population Normal (%) (Fibroblast [1]; [7]): 85%
- Population Pyknosed Nuclei (%) (Fibroblast [1]; [7]): 31%
- Population Tubulin-Different-Phenotype (%) (Fibroblast [1]; [7]): 41%
- Total Cell Count (Fibroblast [1]; [7]): 126
- Population Apoptotic (%) (Fibroblast [1]; [8]): 75%
- Population Fragmented Nuclei (%) (Fibroblast [1]; [8]): 11%
- Population Healthy Nuclei (%) (Fibroblast [1]; [8]): 77%
- Population Hoechst High Intensity Objects (%) (Fibroblast [1]; [8]): 2%
- Population Membrane Permeable-Phenotype (%) (Fibroblast [1]; [8]): 1%
- Population Mitochondria Different-Phenotype (%) (Fibroblast [1]; [8]): 10%
- Population Mitotic Cells (%) (Fibroblast [1]; [8]): 25%
- Population Normal (%) (Fibroblast [1]; [8]): 97%
- Population Pyknosed Nuclei (%) (Fibroblast [1]; [8]): 11%
- Population Tubulin-Different-Phenotype (%) (Fibroblast [1]; [8]): 14%
- Total Cell Count (Fibroblast [1]; [8]): 59
- Population Apoptotic (%) (Fibroblast [1]; [9]): 57%
- Population Fragmented Nuclei (%) (Fibroblast [1]; [9]): 37%
- Population Healthy Nuclei (%) (Fibroblast [1]; [9]): 42%
- Population Hoechst High Intensity Objects (%) (Fibroblast [1]; [9]): 12%
- Population Membrane Permeable-Phenotype (%) (Fibroblast [1]; [9]): 11%
- Population Mitochondria Different-Phenotype (%) (Fibroblast [1]; [9]): 58%
- Population Mitotic Cells (%) (Fibroblast [1]; [9]): 42%
- Population Normal (%) (Fibroblast [1]; [9]): 87%
- Population Pyknosed Nuclei (%) (Fibroblast [1]; [9]): 20%
- Population Tubulin-Different-Phenotype (%) (Fibroblast [1]; [9]): 81%
- Total Cell Count (Fibroblast [1]; [9]): 258
- Population Apoptotic (%) (Fibroblast [1]; [10]): 53%
- Population Fragmented Nuclei (%) (Fibroblast [1]; [10]): 30%
- Population Healthy Nuclei (%) (Fibroblast [1]; [10]): 52%
- Population Hoechst High Intensity Objects (%) (Fibroblast [1]; [10]): 5%
- Population Membrane Permeable-Phenotype (%) (Fibroblast [1]; [10]): 67%
- Population Mitochondria Different-Phenotype (%) (Fibroblast [1]; [10]): 97%
- Population Mitotic Cells (%) (Fibroblast [1]; [10]): 46%
- Population Normal (%) (Fibroblast [1]; [10]): 94%
- Population Pyknosed Nuclei (%) (Fibroblast [1]; [10]): 17%
- Population Tubulin-Different-Phenotype (%) (Fibroblast [1]; [10]): 100%
- Total Cell Count (Fibroblast [1]; [10]): 73
- Population Apoptotic (%) (Fibroblast [1]; [11]): 57%
- Population Fragmented Nuclei (%) (Fibroblast [1]; [11]): 28%
- Population Healthy Nuclei (%) (Fibroblast [1]; [11]): 58%
- Population Hoechst High Intensity Objects (%) (Fibroblast [1]; [11]): 11%
- Population Membrane Permeable-Phenotype (%) (Fibroblast [1]; [11]): 12%
- Population Mitochondria Different-Phenotype (%) (Fibroblast [1]; [11]): 3%
- Population Mitotic Cells (%) (Fibroblast [1]; [11]): 42%
- Population Normal (%) (Fibroblast [1]; [11]): 88%
- Population Pyknosed Nuclei (%) (Fibroblast [1]; [11]): 13%
- Population Tubulin-Different-Phenotype (%) (Fibroblast [1]; [11]): 29%
- Total Cell Count (Fibroblast [1]; [11]): 120
- Population Apoptotic (%) (Fibroblast [1]; [12]): 66%
- Population Fragmented Nuclei (%) (Fibroblast [1]; [12]): 27%
- Population Healthy Nuclei (%) (Fibroblast [1]; [12]): 69%
- Population Hoechst High Intensity Objects (%) (Fibroblast [1]; [12]): 12%
- Population Membrane Permeable-Phenotype (%) (Fibroblast [1]; [12]): 3%
- Population Mitochondria Different-Phenotype (%) (Fibroblast [1]; [12]): 0%
- Population Mitotic Cells (%) (Fibroblast [1]; [12]): 33%
- Population Normal (%) (Fibroblast [1]; [12]): 87%
- Population Pyknosed Nuclei (%) (Fibroblast [1]; [12]): 3%
- Population Tubulin-Different-Phenotype (%) (Fibroblast [1]; [12]): 22%
- Total Cell Count (Fibroblast [1]; [12]): 96
- Population Apoptotic (%) (Fibroblast [1]; [13]): 50%
- Population Fragmented Nuclei (%) (Fibroblast [1]; [13]): 36%
- Population Healthy Nuclei (%) (Fibroblast [1]; [13]): 50%
- Population Hoechst High Intensity Objects (%) (Fibroblast [1]; [13]): 20%
- Population Membrane Permeable-Phenotype (%) (Fibroblast [1]; [13]): 6%
- Population Mitochondria Different-Phenotype (%) (Fibroblast [1]; [13]): 38%
- Population Mitotic Cells (%) (Fibroblast [1]; [13]): 50%
- Population Normal (%) (Fibroblast [1]; [13]): 79%
- Population Pyknosed Nuclei (%) (Fibroblast [1]; [13]): 13%
- Population Tubulin-Different-Phenotype (%) (Fibroblast [1]; [13]): 80%
- Total Cell Count (Fibroblast [1]; [13]): 240
- Population Healthy Nuclei (%) (Fibroblast [1]; [14]): 58%
- Population Hoechst High Intensity Objects (%) (Fibroblast [1]; [14]): 22%
- Population Membrane Permeable-Phenotype (%) (Fibroblast [1]; [14]): 3%
- Population Mitochondria Different-Phenotype (%) (Fibroblast [1]; [14]): 17%
- Population Normal (%) (Fibroblast [1]; [14]): 77%
- Population Pyknosed Nuclei (%) (Fibroblast [1]; [14]): 4%
- Population Tubulin-Different-Phenotype (%) (Fibroblast [1]; [14]): 86%
- Total Cell Count (Fibroblast [1]; [14]): 172
- Growth Rate (Fibroblast [2]; 0 h, replicate number 1, timepoint 0 hours): 0
- Growth Rate (Fibroblast [2]; [15]): 1
- Growth Rate (U2OS; 12 h, replicate number 1, timepoint 12 hours): 1
- Growth Rate (U2OS; 18 h, replicate number 1, timepoint 18 hours): 1
- Growth Rate (U2OS; [15]): 1
